Data published in ChEMBL document CHEMBL1154352, “Toll-like receptor 7 selective synthetic oligoribonucleotide agonists: synthesis and structure-activity relationship studies” (J Med Chem, 2009).
Calls of active or inactive are those of the source. The calls are words filed in the database; no cut-off is given here.

What was measured:
[1] = test system: PBMC; assay: Immunomodulatory activity in human PBMC assessed as induction of IL6 after 24 hrs; type: functional, cell-based
How it was run: (§1)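 Human PBMCs plated at 5 × 10^6 cells/mL; compounds dissolved in PBS added at various concentrations, 37 °C for 24 h. Supernatant cytokines/chemokines quantified with human Luminex multiplex kit.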

[2] = test system: Mus musculus; assay: Immunomodulatory activity in TLR7 knockout C57BL/6 mouse assessed as induction of IL12 release at 10 mg/kg, sc after 2 hrs by ELISA; type: functional, organism-based; set-up: dose 10 mg/kg
How it was run: (§2)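 Male 8-week-old TLR9-/-, TLR7-/- or MyD88-/- mice on C57BL/6 background, n=3; single subcutaneous 10 mg/kg dose. Blood collected 2 h later by retro-orbital bleeding; serum IL-12 by ELISA.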

[3] = test system: PBMC; assay: Immunomodulatory activity in human PBMC assessed as induction of MCP1 after 24 hrs; type: functional, cell-based; how it was run: as §1
[4] = test system: PBMC; assay: Immunomodulatory activity in human PBMC assessed as induction of IL12 after 24 hrs; type: functional, cell-based; how it was run: as §1
[5] = test system: PBMC; assay: Immunomodulatory activity in human PBMC assessed as induction of IP10 after 24 hrs; type: functional, cell-based; how it was run: as §1
[6] = test system: PBMC; assay: Immunomodulatory activity in human PBMC assessed as induction of IFNalpha after 24 hrs; type: functional, cell-based; how it was run: as §1
[7] = test system: PBMC; assay: Immunomodulatory activity in human PBMC assessed as induction of IL1-beta after 24 hrs; type: functional, cell-based; how it was run: as §1
[8] = test system: Mus musculus; assay: Immunomodulatory activity in TLR9 knockout C57BL/6 mouse assessed as induction of IL12 release at 10 mg/kg, sc after 2 hrs by ELISA; type: functional, organism-based; set-up: dose 10 mg/kg; how it was run: as §2
[9] = test system: PBMC; assay: Immunomodulatory activity in human PBMC assessed as induction of IL10 after 24 hrs; type: functional, cell-based; how it was run: as §1
[10] = test system: PBMC; assay: Immunomodulatory activity in human PBMC assessed as induction of MIP1beta after 24 hrs; type: functional, cell-based; how it was run: as §1
[11] = test system: PBMC; assay: Immunomodulatory activity in human PBMC assessed as induction of TNFalpha after 24 hrs; type: functional, cell-based; how it was run: as §1

Nc1ccn([C@@H]2O[C@H](COP(=O)(S)O[C@H]3[C@@H](O)[C@H](n4cnc5c(N)ncnc54)O[C@@H]3CO)[C@@H](OP(=O)(S)OC[C@H]3O[C@@H](n4ccc(=O)[nH]c4=O)[C@H](O)[C@@H]3OP(=O)(S)OC[C@H]3O[C@@H](n4ccc5c(=O)[nH]c(N)nc54)[C@H](O)[C@@H]3OP(=O)(S)OC[C@H]3O[C@@H](n4ccc(N)nc4=O)[C@H](O)[C@@H]3OP(=O)(S)OC[C@H]3O[C@@H](n4ccc5c(=O)[nH]c(N)nc54)[C@H](O)[C@@H]3OP(=O)(S)OC[C@H]3O[C@@H](n4cnc5c(N)ncnc54)[C@H](O)[C@@H]3OP(=O)(S)OC[C@H]3O[C@@H](n4ccc5c(=O)[nH]c(N)nc54)[C@H](O)[C@@H]3OP(=O)(S)OC[C@H]3O[C@@H](n4ccc(N)nc4=O)[C@H](O)[C@@H]3OP(=O)(S)OC[C@H]3O[C@@H](n4ccc(=O)[nH]c4=O)[C@H](O)[C@@H]3OP(=O)(S)OC[C@H]3O[C@@H](n4ccc(=O)[nH]c4=O)[C@H](O)[C@@H]3OP(=O)(S)OCC(O)COP(=O)(S)O[C@H]3[C@@H](O)[C@H](n4ccc(=O)[nH]c4=O)O[C@@H]3COP(=O)(S)O[C@H]3[C@@H](O)[C@H](n4ccc(=O)[nH]c4=O)O[C@@H]3COP(=O)(S)O[C@H]3[C@@H](O)[C@H](n4ccc(N)nc4=O)O[C@@H]3COP(=O)(S)O[C@H]3[C@@H](O)[C@H](n4ccc5c(=O)[nH]c(N)nc54)O[C@@H]3COP(=O)(S)O[C@H]3[C@@H](O)[C@H](n4cnc5c(N)ncnc54)O[C@@H]3COP(=O)(S)O[C@H]3[C@@H](O)[C@H](n4ccc5c(=O)[nH]c(N)nc54)O[C@@H]3COP(=O)(S)O[C@H]3[C@@H](O)[C@H](n4ccc(N)nc4=O)O[C@@H]3COP(=O)(S)O[C@H]3[C@@H](O)[C@H](n4ccc5c(=O)[nH]c(N)nc54)O[C@@H]3COP(=O)(S)O[C@H]3[C@@H](O)[C@H](n4ccc(=O)[nH]c4=O)O[C@@H]3COP(=O)(S)O[C@H]3[C@@H](O)[C@H](n4ccc(N)nc4=O)O[C@@H]3COP(=O)(S)O[C@H]3[C@@H](O)[C@H](n4cnc5c(N)ncnc54)O[C@@H]3CO)[C@H]2O)c(=O)n1 (stereo partly specified)
Activity [1]: Dose-dependent effect | Activity [2]: inactive | Activity [3]: Dose-dependent effect | Activity [4]: Dose-dependent effect | Activity [5]: Dose-dependent effect | Activity [6]: Dose-dependent effect | Activity [7]: Dose-dependent effect | Activity [8]: Active | Activity [9]: Dose-dependent effect | Activity [10]: Dose-dependent effect | Activity [11]: Dose-dependent effect
